Published values pooled from the literature.
Observed: ABTS scavenging

SMILES | test | IC50
COc1cc(-c2oc3cc(O[C@@H]4O[C@H](CO)[C@@H](O)[C@H](O)[C@H]4O)cc(O)c3c(=O)c2O[C@@H]2O[C@H](CO)[C@@H](O)[C@H](O)[C@H]2O)ccc1O | absorbance | 41.7 µM
COc1ccc(-c2nc3cc(Cl)ccc3[nH]2)cc1OCc1ccccc1 | absorbance | 1.75 µM
Cc1ccc(NC(=O)Cc2c[nH]c3ccccc23)c(C)c1 |  | 1.9 µM
COc1ccc(-c2nc3ccccc3[nH]2)cc1OCc1ccccc1 | absorbance | 1.76 µM
O=c1c(O[C@@H]2O[C@H](CO)[C@@H](O)[C@H](O)[C@H]2O)c(-c2ccc(O)cc2)oc2cc(O[C@@H]3O[C@H](CO)[C@@H](O)[C@H](O)[C@H]3O)cc(O)c12 | absorbance | 30.6 µM
CSc1cccc(NC(=O)Cc2c[nH]c3ccccc23)c1 |  | 1.52 µM
COc1cc(-c2oc3cc(O)cc(O)c3c(=O)c2O[C@@H]2O[C@H](CO)[C@@H](O)[C@H](O)[C@H]2O)ccc1O | absorbance | 15.3 µM
Fc1ccc2[nH]c(-c3ccccc3OCc3ccccc3)nc2c1 | absorbance | 1.77 µM
Cc1c(C)c2c(c(C)c1O)CC[C@@](C)(CCC[C@H](C)CCC[C@H](C)CCCC(C)C)O2 |  | 8.37 µg/mL
COc1ccc(-c2nc3cc(C)c(C)cc3[nH]2)cc1OCc1ccccc1 | absorbance | 1.83 µM
O=C(O)c1cc(O)c(O)c(O)c1 | absorbance | 8.19 µM
O=C(Cc1c[nH]c2ccccc12)Nc1ccc(Br)cc1 |  | 0.58 µM
O=C(OC[C@H]1O[C@@H](OC(=O)c2cc(O)c(O)c(O)c2)[C@H](OC(=O)c2cc(O)c(O)c(O)c2)[C@@H](OC(=O)c2cc(O)c(O)c(O)c2)[C@@H]1O)c1cc(O)c(O)c(O)c1 | absorbance | 3.59 µM
Cc1ccc(NC(=O)Cc2c[nH]c3ccccc23)cc1C |  | 1.58 µM
COc1ccc(-c2nc3cc(F)ccc3[nH]2)cc1OCc1ccccc1 | absorbance | 1.72 µM
